Reference: ChEMBL document CHEMBL4130629 (J Med Chem, 2018)
Values after ≈ are worked out from the molar mass of the structure shown.

What was measured:
[1] = Permeability in human Caco2 cells; assay type: ADME, cell-based; conditions: Caco-2, read-out: permeability
[2] = Volume of distribution at steady state in Sprague-Dawley rat at 1 mg/kg, iv; assay type: ADME, organism-based; conditions: in vivo, read-out: Vdss
How it was run: (§1)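 Male Sprague-Dawley rats (300−350 g) with jugular vein and/or bile duct cannulas, n = 3 per route; dosed as a solution in PEG-400/ethanol (90/10). The iv dose was 1 mg/kg given as a 0.5 min bolus, with jugular blood sampled from 2 to 1440 min. The po dose was 5 mg/kg after an overnight fast, sampled from 15 to 1440 min. Plasma was taken from EDTA blood.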

[3] = Metabolic stability in human liver microsomes assessed as parent compound remaining after 10 mins; assay type: ADME, microsome; conditions: read-out: Stability
How it was run: (§2)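 Compound at 3 μM was incubated with human or rat liver microsomes, and the percentage of parent compound remaining was measured after 10 min.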

[4] = Metabolic stability in rat liver microsomes assessed as parent compound remaining after 10 mins; assay type: ADME, microsome; conditions: read-out: Stability; how it was run: as §2
[5] = Half life in Sprague-Dawley rat at 1 mg/kg, iv; assay type: ADME, organism-based; conditions: in vivo
[6] = AUC in Sprague-Dawley rat at 5 mg/kg, po after 24 hrs; assay type: ADME, organism-based; set-up: time < 24 hr, dose 5 mg/kg, route oral; conditions: in vivo; how it was run: as §1
[7] = system: Human immunodeficiency virus 1; test: Antiviral activity against ENV pseudotyped CCR5-tropic HIV1 […] infected in human HeLa67 cells after 3 days by luciferase reporter gene assay; assay type: functional, organism-based; conditions: Human immunodeficiency virus 1, HeLa67, 72 h
How it was run: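 Single-cycle infection with env-deleted, luciferase-reporter HIV-1 pseudotyped with the JRFL (CCR5) envelope, supplied by transfection; viral titers normalized by luminescence without compound. HeLa 67 cells were infected in the presence of compounds given as 3-fold serial dilutions made from 30 mM DMSO stocks.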

[8] = Clearance in Sprague-Dawley rat at 1 mg/kg, iv; assay type: ADME, organism-based; conditions: in vivo
[9] = Oral bioavailability in Sprague-Dawley rat at 5 mg/kg; assay type: ADME, organism-based; conditions: in vivo; how it was run: as §1
MT2 = test: Cytotoxicity against human MT2 cells assessed as decrease in cell viability after 3 days […]; assay type: functional; conditions: MT2, 72 h
[10] = Half life in human liver microsomes; assay type: ADME, microsome
[11] = Aqueous solubility of the compound; assay type: physicochemical; conditions: buffer
[12] = Half life in rat liver microsomes; assay type: ADME, microsome

| Papp [1] [×10⁻⁶ cm/s] | Vd [2] [L/kg] | remaining at 10 min [3] [%] | remaining at 10 min [4] [%] | half-life [5] [h] | AUC at 24 h [6] [µM·h] | EC50 [7] [nM] | clearance [8] [mL/min/kg] | bioavailability [9] [%] | half-life [10] [h] | solubility [11] [µg/mL] | half-life [12] [h] | Structure (SMILES) | CC50 (MT2) [nM] |
| --- | --- | --- | --- | --- | --- | --- | --- | --- | --- | --- | --- | --- | --- |
| 12.5 | 1.1 | 95 | 80 | 2.4 | 7.8 | 0.4 | 8.8 | 61 |  |  |  | COc1cnc(-c2cnccn2)c2[nH]cc(C(=O)C(=O)N3CCN(C(=O)c4ccccn4)[C@H](C)C3)c12 | > 300000 |
| 7.8 | 0.23 | 83 | 82 | 1.6 | 43.5 | 0.07 |  | 59 |  |  |  | COc1cnc(-n2ccnn2)c2[nH]cc(C(=O)C(=O)N3CCN(C(=O)c4ccccc4)CC3)c12 | 225000 |
| 14.3 | 0.49 | 83 | 78 | 0.7 | 8.6 | 0.08 | 12 | 59 |  |  |  | COc1cnc(-n2ccnn2)c2[nH]cc(C(=O)C(=O)N3CCN(C(=O)c4ccccc4)[C@H](C)C3)c12 | > 150000 |
| 6.6 | 0.18 | 100 | 100 | 0.8 | 0.13 | 0.21 | 5.6 | 0.43 | > 1.67 |  |  | COc1cnc(-c2cncc(=O)[nH]2)c2[nH]cc(C(=O)C(=O)N3CCN(C(=O)c4ccccc4)CC3)c12 | > 300000 |
| 20 | 0.47 | 72 | 78 | 0.56 | 13.2 | 0.16 |  | 72.8 |  | 69 (≈ 142 µM) |  | COc1cnc(-n2ccc(C)n2)c2[nH]cc(C(=O)C(=O)N3CCN(C(=O)c4ccccc4)[C@H](C)C3)c12 | 142000 |
|  | 1.1 | 81 | 90 | 2.9 | 1.99 | 0.14 |  | 19 |  |  |  | COc1cnc(-n2ccc(CO)n2)c2[nH]cc(C(=O)C(=O)N3CCN(C(=O)c4ccccc4)[C@H](C)C3)c12 | > 300000 |
| > 10 |  |  |  |  |  |  |  |  | > 1.67 |  | > 1.67 | O=C(C(=O)N1CCN(C(=O)c2ccccc2)CC1)c1c[nH]c2ccccc12 |  |
| 26.1 | 0.12 | 100 | 94 | 3.3 | 254 | 0.05 | 0.7 | 86 |  |  |  | CCc1ncn(-c2ncc(OC)c3c(C(=O)C(=O)N4CCN(C(=O)c5ccccc5)CC4)c[nH]c23)n1 | 90000 |
| < 1.5 |  | 97 | 100 |  |  | 0.14 |  |  |  | 58 (≈ 109 µM) |  | CCNC(=O)c1ncn(-c2ncc(OC)c3c(C(=O)C(=O)N4CCN(C(=O)c5ccccc5)CC4)c[nH]c23)n1 | > 300000 |
| < 1.5 | 0.4 | 98 | 99 | 0.5 | 0.03 | 0.04 | 57 | 0.8 |  |  |  | COc1cnc(-n2ccc(N)n2)c2[nH]cc(C(=O)C(=O)N3CCN(C(=O)c4ccccc4)CC3)c12 | > 150000 |
| 2.2 |  |  |  |  |  | 0.09 |  |  | 1.67 |  | 1.67 | COCc1ncn(-c2ncc(OC)c3c(C(=O)C(=O)N4CCN(C(=O)c5ccccc5)[C@H](C)C4)c[nH]c23)n1 | > 300000 |
|  | 1.9 | 100 | 27 | 4 | 14.6 | 0.11 |  | 85 | > 1.67 |  |  | COc1cnc(-c2cnccn2)c2[nH]cc(C(=O)C(=O)N3CCN(C(=O)c4ccccn4)CC3)c12 | > 300000 |
| 26 | 0.23 | 80 | 100 | 0.9 | 15.7 | 0.05 |  | 43.7 |  | 17 (≈ 36 µM) |  | COc1cnc(-n2ccc(C)n2)c2[nH]cc(C(=O)C(=O)N3CCN(C(=O)c4ccccc4)CC3)c12 | 130000 to 154000 |
| 1.5 to 4.9 |  |  |  |  |  | 0.51 |  |  | > 1.67 |  | > 1.67 | COc1cnc(-c2cncnc2)c2[nH]cc(C(=O)C(=O)N3CCN(C(=O)c4ccccc4)CC3)c12 | > 300000 |
| 22.4 | 0.29 | 74 | 76 | 1.4 | 34.8 | 0.13 | 4.3 | 65.5 |  |  |  | COc1cnc(-n2cc(C)nn2)c2[nH]cc(C(=O)C(=O)N3CCN(C(=O)c4ccccc4)[C@H](C)C3)c12 | 124000 |
| 12.8 | 0.34 | 94 | 98 | 3 | 88 | 0.18 |  | 104 |  |  |  | COc1cnc(-n2cnc(C)n2)c2[nH]cc(C(=O)C(=O)N3CCN(C(=O)c4ccccc4)[C@H](C)C3)c12 | > 300000 |
| 9.6 |  | 99 | 95 |  |  | 4.07 |  |  |  |  |  | COc1cnc(-n2ncnc2C)c2[nH]cc(C(=O)C(=O)N3CCN(C(=O)c4ccccc4)CC3)c12 | > 300000 |
| < 1.5 |  | 87 | 81 |  |  | 0.05 |  |  |  |  |  | CNC(=O)c1ccn(-c2ncc(OC)c3c(C(=O)C(=O)N4CCN(C(=O)c5ccccc5)CC4)c[nH]c23)n1 | 166000 |
| < 1.5 |  | 87 | 100 |  |  | 1.04 |  |  |  |  |  | CCN(CC)CCNc1ncn(-c2ncc(OC)c3c(C(=O)C(=O)N4CCN(C(=O)c5ccccc5)CC4)c[nH]c23)n1 | > 300000 |
| 31.5 | 0.2 | 84 | 90 | 3 | 82 | 0.08 |  | 88.4 |  |  |  | CCc1ncn(-c2ncc(OC)c3c(C(=O)C(=O)N4CCN(C(=O)c5ccccc5)[C@H](C)C4)c[nH]c23)n1 | 281000 |
| 16.6 |  | 94 | 84 |  |  | 0.06 |  |  |  |  |  | COc1cnc(-n2cc(C)nn2)c2[nH]cc(C(=O)C(=O)N3CCN(C(=O)c4ccccc4)CC3)c12 | > 300000 |
| 5.8 | 0.26 | 64 | 89 | 1.5 | 13 | 0.07 | 6.1 | 52 |  |  |  | COc1cnc(-n2cnc(N3CCOCC3)n2)c2[nH]cc(C(=O)C(=O)N3CCN(C(=O)c4ccccc4)CC3)c12 | 203000 |
| < 1.5 | 0.48 |  |  | 1.8 | 25.6 | 0.58 | 5.6 | 77.1 | > 1.67 |  | > 1.67 | COc1cnc(-n2cccn2)c2[nH]cc(C(=O)C(=O)N3CCN(C(=O)c4ccccc4)CC3)c12 | 288000 |
